Reference: ChEMBL document CHEMBL3616436, “Synthesis, cytotoxicity and antimicrobial activity of thiourea derivatives incorporating 3-(trifluoromethyl)phenyl moiety” (Eur J Med Chem, 2015)
Values after ≈ are worked out from the molar mass of the structure shown. Active and inactive are the calls of the source. The calls are words filed in the database; no cut-off is given here.

Legend:
[1] = system: Vesicular stomatitis virus; assay: Antiviral activity against Vesicular stomatitis virus ATCC VR 1540 infected in African green monkey Vero 76 cells assessed as reduction of virus-plaque formation after 2 days by crystal violet staining; format: functional, organism-based; conditions: ATCC VR 1540, Vero, 48 h
[2] = system: Staphylococcus epidermidis; assay: Antimicrobial activity against Staphylococcus epidermidis ATCC 12228 at 400 ug after 18 hrs by disc-diffusion method; format: functional; conditions: ATCC 12228, 18 h, read-out: IZ
Outline: (§1)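 Disc diffusion on Mueller-Hinton II agar per CLSI; 9 mm paper discs loaded with 400 µg compound from DMSO solution, dried, placed on agar; growth inhibition zone diameter read after 18 h at 35°C.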

Micrococcus luteus [3] = assay: Antimicrobial activity against Micrococcus luteus ATCC 10240 at 400 ug after 18 hrs by disc-diffusion method; format: functional; conditions: ATCC 10240, 18 h, read-out: IZ; outline: as §1
Staphylococcus aureus [4] = assay: Antimicrobial activity against Staphylococcus aureus ATCC 29213 after 18 hrs by twofold serial microdilution method; format: functional; conditions: ATCC 29213, 18 h
Coxsackievirus B5 = assay: Antiviral activity against Human coxsackievirus B5 ATCC VR-29 infected in African green monkey Vero 76 cells assessed as reduction of virus-plaque formation after 3 days by crystal violet staining; format: functional, organism-based; conditions: Enterovirus B, ATCC VR-29, Vero, 72 h
Outline: (§2)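 Plaque reduction: Vero-76 at 2x10^5 cells/well grown to confluent monolayers, infected 2 h at 50–100 PFU/well; after removing unadsorbed virus, overlay of D-MEM, 1% inactivated FBS, 0.75% methylcellulose with or without serial compound dilutions; 3 days at 37°C, fixed and stained with crystal violet in 50% ethanol, plaques counted; EC50 by linear regression.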

Staphylococcus aureus [5] = assay: Antimicrobial activity against Staphylococcus aureus ATCC 29213 at 400 ug after 18 hrs by disc-diffusion method; format: functional; conditions: ATCC 29213, 18 h, read-out: IZ; outline: as §1
[6] = Cytotoxicity against African green monkey Vero 76 cells assessed as cell viability after 48 to 96 hrs by crystal violet staining; format: cell-based; conditions: chlorocebus sabaeus
[7] = Cytotoxicity against human MT4 cells; format: cell-based
[8] = system: Mycobacterium tuberculosis; assay: Antimycobacterial activity against drug-sensitive Mycobacterium tuberculosis Spec. 192; format: functional
Outline: (§3)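 Classical test-tube successive-dilution method in Youmans' modification of Proskauer and Beck liquid medium with 10% bovine serum. Inoculum came from 14-day cultures. DMSO stock was 10 mg/mL, diluted geometrically in medium. Tubes were incubated at 37 °C. Concentrations tested were 3.1, 6.2, 12.5, 25, 50 and 100 µg/ml. MIC is the minimum concentration inhibiting growth relative to compound-free tubes.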

[9] = system: Staphylococcus epidermidis; assay: Antimicrobial activity against Staphylococcus epidermidis ATCC 35984 after 18 hrs by twofold serial microdilution method; format: functional; conditions: ATCC 35984, 18 h
Vaccinia virus = assay: Antiviral activity against Human Vaccinia virus ATCC VR-1549 infected in African green monkey Vero 76 cells assessed as reduction of virus-plaque formation after 3 days by crystal violet staining; format: functional, organism-based; conditions: Orthopoxvirus vaccinia, ATCC VR-1549, Vero, 72 h
Yellow fever virus = assay: Antiviral activity against Yellow fever virus 17D infected in BHK cells assessed as protection against virus-induced cytopathogenicity after 3 to 4 days by MTT assay; format: functional, cell-based
Poliovirus 1 = assay: Antiviral activity against Poliovirus type 1 ATCC VR-1562 infected in African green monkey Vero 76 cells assessed as reduction of virus-plaque formation after 2 days by crystal violet staining; format: functional, organism-based; conditions: Enterovirus C, ATCC VR-1562, Vero, 48 h
Staphylococcus aureus [10] = assay: Antimicrobial activity against Staphylococcus aureus ATCC 6538 after 18 hrs by twofold serial microdilution method; format: functional; conditions: ATCC 6538, 18 h
Staphylococcus aureus [11] = assay: Antimicrobial activity against Staphylococcus aureus ATCC 25923 after 18 hrs by twofold serial microdilution method; format: functional; conditions: ATCC 25923, 18 h
Staphylococcus aureus [12] = assay: Antimicrobial activity against Staphylococcus aureus NCTC 4163 after 18 hrs by twofold serial microdilution method; format: functional; conditions: NCTC 4163, 18 h
Bacillus subtilis = assay: Antimicrobial activity against Bacillus subtilis ATCC 6633 at 400 ug after 18 hrs by disc-diffusion method; format: functional; conditions: ATCC 6633, 18 h, read-out: IZ; outline: as §1
Staphylococcus aureus [13] = assay: Antimicrobial activity against Staphylococcus aureus ATCC 25923 at 400 ug after 18 hrs by disc-diffusion method; format: functional; conditions: ATCC 25923, 18 h, read-out: IZ; outline: as §1
[14] = system: Mycobacterium tuberculosis; assay: Antimycobacterial activity against Mycobacterium tuberculosis H37Rv ATCC 25618; format: functional; outline: as §3
Enterococcus hirae = assay: Antimicrobial activity against Enterococcus hirae ATCC 10541 at 400 ug after 18 hrs by disc-diffusion method; format: functional; outline: as §1
Human alphaherpesvirus 1 = assay: Antiviral activity against Human herpesvirus 1 KOS ATCC VR-1493 infected in African green monkey Vero 76 cells assessed as reduction of virus-plaque formation after 3 days by crystal violet staining; format: functional, organism-based; conditions: Human alphaherpesvirus 1, KOS ATCC VR1493, Vero, 72 h; outline: as §2
Bacillus cereus = assay: Antimicrobial activity against Bacillus cereus ATCC 11778 at 400 ug after 18 hrs by disc-diffusion method; format: functional; conditions: ATCC 11778, 18 h, read-out: IZ; outline: as §1
Staphylococcus aureus [15] = assay: Antimicrobial activity against Staphylococcus aureus ATCC 6538 at 400 ug after 18 hrs by disc-diffusion method; format: functional; conditions: ATCC 6538, 18 h, read-out: IZ; outline: as §1
Micrococcus luteus [16] = assay: Antimicrobial activity against Micrococcus luteus ATCC 9341 at 400 ug after 18 hrs by disc-diffusion method; format: functional; conditions: ATCC 9341, 18 h, read-out: IZ; outline: as §1
Staphylococcus aureus [17] = assay: Antimicrobial activity against Staphylococcus aureus NCTC 4163 at 400 ug after 18 hrs by disc-diffusion method; format: functional; conditions: NCTC 4163, 18 h, read-out: IZ; outline: as §1
[18] = Cytotoxicity against BHK cells assessed as cell viability after 48 to 96 hrs by MTT assay; format: cell-based, Mesocricetus auratus; conditions: hamster
Proteus vulgaris = assay: Antimicrobial activity against Proteus vulgaris NCTC 4635 at 400 ug after 18 hrs by disc-diffusion method; format: functional; outline: as §1
Enterococcus faecalis = assay: Antimicrobial activity against Enterococcus faecalis ATCC 29212 at 400 ug after 18 hrs by disc-diffusion method; format: functional; conditions: ATCC 29212, 18 h, read-out: IZ; outline: as §1
[19] = Cytotoxicity against bovine MDBK cells assessed as cell viability after 48 to 96 hrs by MTT assay; format: cell-based, Bos taurus; conditions: cattle
[20] = system: Mammalian orthoreovirus 1; assay: Antiviral activity against Reovirus type-1 ATCC VR-214 infected in BHK cells assessed as protection against virus-induced cytopathogenicity after 3 to 4 days by MTT assay; format: functional, cell-based; conditions: Mammalian orthoreovirus 1, ATCC VR-214, BHK
Outline: (§4)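 Cells seeded in 96-well plates (BHK 5x10^4, MDBK 3x10^4 cells/well), grown overnight to confluence, infected at m.o.i. 0.01 (BHK for Reo-1, MDBK for BVDV); serial compound dilutions in maintenance medium with 0.5% inactivated FBS added after 1 h; viability by MTT after 3–4 days at 37°C; EC50 for 50% protection by linear regression.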

[21] = system: Human immunodeficiency virus 1; assay: Antiviral activity against HIV1 3B infected in human MT4 cells assessed as protection against virus-induced cytopathogenicity by MTT assay; format: functional, organism-based; conditions: Human immunodeficiency virus 1, 3B
[22] = system: Staphylococcus epidermidis; assay: Antimicrobial activity against Staphylococcus epidermidis ATCC 12228 after 18 hrs by twofold serial microdilution method; format: functional; conditions: ATCC 12228, 18 h
[23] = system: Staphylococcus epidermidis; assay: Antimicrobial activity against Staphylococcus epidermidis ATCC 35984 at 400 ug after 18 hrs by disc-diffusion method; format: functional; conditions: ATCC 35984, 18 h, read-out: IZ; outline: as §1
[24] = Antiviral activity against Bovine viral diarrhea virus 1-NADL ATCC VR-534 infected in MDBK cells assessed as protection against virus-induced cytopathogenicity after 3 to 4 days by MTT assay; format: functional, cell-based; conditions: Bovine viral diarrhea virus isolates and strains, ATCC VR-534, MDBK; outline: as §4

CSCCCNC(=S)Nc1cccc(C(F)(F)F)c1
EC50 [1]: > 100 µM | zone of inhibition at 400 µg/disc [2]: 20 mm | zone of inhibition at 400 µg/disc (Micrococcus luteus [3]): 16 mm | MIC (Staphylococcus aureus [4]): 32 µg/mL (≈ 104 µM) | EC50 (Coxsackievirus B5): > 100 µM | zone of inhibition at 400 µg/disc (Staphylococcus aureus [5]): 18 mm | CC50 [6]: > 100 µM | CC50 [7]: 43 µM | MIC [8]: 100 µg/mL (≈ 324 µM) | MIC [9]: 64 µg/mL (≈ 208 µM) | EC50 (Vaccinia virus): > 100 µM | EC50 (Yellow fever virus): > 100 µM | EC50 (Poliovirus 1): > 100 µM | MIC (Staphylococcus aureus [10]): 32 µg/mL (≈ 104 µM) | MIC (Staphylococcus aureus [11]): 32 µg/mL (≈ 104 µM) | MIC (Staphylococcus aureus [12]): 32 µg/mL (≈ 104 µM) | zone of inhibition at 400 µg/disc (Bacillus subtilis): 18 mm | zone of inhibition at 400 µg/disc (Staphylococcus aureus [13]): 18 mm | MIC [14]: 50 µg/mL (≈ 162 µM) | inhibition zone (IZ) (Enterococcus hirae): inactive | EC50 (Human alphaherpesvirus 1): > 100 µM | zone of inhibition at 400 µg/disc (Bacillus cereus): 19 mm | zone of inhibition at 400 µg/disc (Staphylococcus aureus [15]): 18 mm | zone of inhibition at 400 µg/disc (Micrococcus luteus [16]): 20 mm | zone of inhibition at 400 µg/disc (Staphylococcus aureus [17]): 19 mm | CC50 [18]: > 100 µM | inhibition zone (IZ) (Proteus vulgaris): inactive | zone of inhibition at 400 µg/disc (Enterococcus faecalis): 13 mm | CC50 [19]: > 100 µM | EC50 [20]: > 100 µM | EC50 [21]: > 43 µM | MIC [22]: 32 µg/mL (≈ 104 µM) | zone of inhibition at 400 µg/disc [23]: 16 mm | EC50 [24]: > 100 µM

COc1cccc(NC(=S)Nc2cccc(C(F)(F)F)c2)c1
EC50 [1]: > 20 µM | zone of inhibition at 400 µg/disc [2]: 22 mm | zone of inhibition at 400 µg/disc (Micrococcus luteus [3]): 19 mm | MIC (Staphylococcus aureus [4]): 32 µg/mL (≈ 98.1 µM) | EC50 (Coxsackievirus B5): > 20 µM | zone of inhibition at 400 µg/disc (Staphylococcus aureus [5]): 22 mm | CC50 [6]: 20 µM | CC50 [7]: 26 µM | MIC [8]: > 100 µg/mL | MIC [9]: 32 µg/mL (≈ 98.1 µM) | EC50 (Vaccinia virus): > 20 µM | EC50 (Yellow fever virus): > 12 µM | EC50 (Poliovirus 1): > 20 µM | MIC (Staphylococcus aureus [10]): 32 µg/mL (≈ 98.1 µM) | MIC (Staphylococcus aureus [11]): 32 µg/mL (≈ 98.1 µM) | MIC (Staphylococcus aureus [12]): 32 µg/mL (≈ 98.1 µM) | zone of inhibition at 400 µg/disc (Bacillus subtilis): 20 mm | zone of inhibition at 400 µg/disc (Staphylococcus aureus [13]): 20 mm | MIC [14]: > 100 µg/mL | zone of inhibition at 400 µg/disc (Enterococcus hirae; ATCC 10541, 18 h, read-out: IZ): 12 mm | EC50 (Human alphaherpesvirus 1): > 20 µM | zone of inhibition at 400 µg/disc (Bacillus cereus): 19 mm | zone of inhibition at 400 µg/disc (Staphylococcus aureus [15]): 23 mm | zone of inhibition at 400 µg/disc (Micrococcus luteus [16]): 24 mm | zone of inhibition at 400 µg/disc (Staphylococcus aureus [17]): 20 mm | CC50 [18]: 12 µM | inhibition zone (IZ) (Proteus vulgaris): inactive | zone of inhibition at 400 µg/disc (Enterococcus faecalis): 13 mm | CC50 [19]: 52 µM | EC50 [20]: > 12 µM | EC50 [21]: > 26 µM | MIC [22]: 32 µg/mL (≈ 98.1 µM) | zone of inhibition at 400 µg/disc [23]: 21 mm | EC50 [24]: > 52 µM

O=C1Nc2ccc(Cl)cc2[C@@](C#CC2CC2)(C(F)(F)F)O1 [EFAVIRENZ]
CC50 [7]: 40 µM
